Blank lines part the entries; values can stand above or below the compound they belong to.
How the values were obtained:
Pseudomonas aeruginosa [1] = assay: Sterilization time for contact germicidal efficiency (CGE) of salt was tested against at Pseudomonas aeruginosa at pH 7.0, concentration 1042.1 ppm; format: functional
Procedure, shortened: (§1)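 Test solutions of the quaternary salt in buffer stood 30 min at room temperature. 0.2 mL of overnight broth culture was added to 5 mL of solution. Inocula: S. aureus ATCC 6538 6-8 × 10^6 cfu/mL, P. aeruginosa ATCC 9027 12-13 × 10^6/mL, S. pyogenes ATCC 19615 5 × 10^6 cfu/mL. At 0.5-30 min intervals a loop was subcultured into nutrient broth and incubated 7 days at 37 °C. Sterilization time is the first interval giving no growth.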

Staphylococcus aureus [2] = assay: Sterilization time for contact germicidal efficiency (CGE) of salt was tested against Staphylococcus aureus at pH 7.0, concentration 1042.1 ppm; format: functional; procedure, shortened: as §1
Streptococcus pyogenes [3] = assay: Sterilization time for contact germicidal efficiency (CGE) of salt was tested against at Streptococcus pyogenes at pH 7.0, concentration 1042.1 ppm; format: functional
Procedure, shortened: (§2)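 Streptococcus pyogenes ATCC 19615 overnight culture, 5 × 10^6 cfu/mL; 0.2 mL into 5 mL test solution of salt in buffer, left 30 min at room temperature beforehand. At timed intervals (0.5 to 30 min), a 3-mm loop was transferred to sterile nutrient broth and incubated at 37 °C for 7 days. Sterilization time is the shortest interval without growth; buffer-only and viability controls were run.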

[4] = Toxicity of the salt was tested on white swiss male mice after intraperitoneal administration; format: organism-based; conditions: mouse, in vivo, ip
Procedure, shortened: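 Male White Swiss mice (MCR-ICR), 20-23 g, 10-20 per dose. Salt given in isotonic NaCl, pH 7.0 (adjusted with sodium bicarbonate). LD50 with confidence limits was calculated by Litchfield–Wilcoxon.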

[5] = Toxicity of the salt was tested on white swiss male mice after oral administration; format: organism-based; conditions: mouse, in vivo
Procedure, shortened: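 Male White Swiss mice (MCR-ICR), 20-23 g, 10-20 per dose, dosed orally. At higher doses the salt was given in 0.8% NaCl brought to pH 5.84 with sodium bicarbonate. LD50 was calculated by Litchfield–Wilcoxon.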

Pseudomonas aeruginosa [6] = assay: Sterilization time for contact germicidal efficiency (CGE) of salt was tested against at Pseudomonas aeruginosa at pH 7.0, concentration 1038.7 ppm; format: functional
Pseudomonas aeruginosa [7] = assay: Sterilization time for contact germicidal efficiency (CGE) of salt was tested against at Pseudomonas aeruginosa at pH 7.0, concentration 1039 ppm; format: functional
Pseudomonas aeruginosa [8] = assay: Sterilization time for contact germicidal efficiency (CGE) of salt was tested against at Pseudomonas aeruginosa at pH 7.0, concentration 936.0 ppm; format: functional
Pseudomonas aeruginosa [9] = assay: Sterilization time for contact germicidal efficiency (CGE) of salt was tested against at Pseudomonas aeruginosa at pH 6.0, concentration 1018 ppm; format: functional
Pseudomonas aeruginosa [10] = assay: Sterilization time for contact germicidal efficiency (CGE) of salt was tested against at Pseudomonas aeruginosa at pH 8.0, concentration 1018 ppm; format: functional
Staphylococcus aureus [11] = assay: Sterilization time for contact germicidal efficiency (CGE) of salt was tested against Staphylococcus aureus at pH 7.0, concentration 1038.7 ppm; format: functional
Streptococcus pyogenes [12] = assay: Sterilization time for contact germicidal efficiency (CGE) of salt was tested against at Streptococcus pyogenes at pH 6.0, concentration 1018 ppm; format: functional
Staphylococcus aureus [13] = assay: Sterilization time for contact germicidal efficiency (CGE) of salt was tested against Staphylococcus aureus at pH 7.0, concentration 936.0 ppm; format: functional
Streptococcus pyogenes [14] = assay: Sterilization time for contact germicidal efficiency (CGE) of salt was tested against at Streptococcus pyogenes at pH 7.0, concentration 1038.7 ppm; format: functional
Streptococcus pyogenes [15] = assay: Sterilization time for contact germicidal efficiency (CGE) of salt was tested against at Streptococcus pyogenes at pH 7.0, concentration 1039 ppm; format: functional
Staphylococcus aureus [16] = assay: Sterilization time for contact germicidal efficiency (CGE) of salt was tested against at Staphylococcus aureus at pH 6.0, concentration 1018 ppm; format: functional
Staphylococcus aureus [17] = assay: Sterilization time for contact germicidal efficiency (CGE) of salt was tested against at Staphylococcus aureus at pH 7.0, concentration 1039 ppm; format: functional
Staphylococcus aureus [18] = assay: Sterilization time for contact germicidal efficiency (CGE) of salt was tested against at Staphylococcus aureus at pH 8.0, concentration 1018 ppm; format: functional
Streptococcus pyogenes [19] = assay: Sterilization time for contact germicidal efficiency (CGE) of salt was tested against at Streptococcus pyogenes at pH 7.0, concentration 936.0 ppm; format: functional
Streptococcus pyogenes [20] = assay: Sterilization time for contact germicidal efficiency (CGE) of salt was tested against at Streptococcus pyogenes at pH 8.0, concentration 1018 ppm; format: functional
Bacillus subtilis = assay: Minimum inhibitory concentration of salt was tested against Bacillus subtilis at 0.1 M NaH2PO4 adjusted to pH 7.0; format: functional
Pseudomonas aeruginosa [21] = assay: Minimum inhibitory concentration of salt was tested against Pseudomonas aeruginosa at 0.1 M NaH2PO4 adjusted to pH 7.0; format: functional
Pseudomonas aeruginosa [22] = assay: (§3) Sterilization time for contact germicidal efficiency (CGE) of salt was tested against at Pseudomonas aeruginosa at pH 7.0, concentration 1027 ppm; format: functional; procedure, shortened: as §1
Pseudomonas aeruginosa [23] = assay: as §3; format: functional; procedure, shortened: as §1; remark: listed apart in the source
Pseudomonas aeruginosa [24] = assay: Sterilization time for contact germicidal efficiency (CGE) of salt was tested against at Pseudomonas aeruginosa at pH 6.0, concentration 1016 ppm; format: functional; procedure, shortened: as §1
Pseudomonas aeruginosa [25] = assay: Sterilization time for contact germicidal efficiency (CGE) of salt was tested against at Pseudomonas aeruginosa at pH 8.0, concentration 1022 ppm; format: functional
Procedure, shortened: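 Pseudomonas aeruginosa ATCC 9027 overnight broth culture (12-13 × 10^6 organisms/mL); 0.2 mL added to 5 mL buffered salt solution held 30 min at room temperature. At intervals from 0.5 to 30 min, a 3-mm loop was subcultured into nutrient broth and incubated at 37 °C for 7 days. Sterilization time is the shortest interval whose subculture gave no growth.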

Staphylococcus aureus [26] = assay: Sterilization time for contact germicidal efficiency (CGE) of salt was tested against Staphylococcus aureus at pH 7.0 in horse serum at contact time=0 min; format: functional
Procedure, shortened: (§4)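 S. aureus ATCC 6538 CGE screen with solutions in 0.1 M NaH2PO4 pH 7.0 diluted with 10% horse serum in distilled water, adjusted to pH 7 with CO2. Contact times of 0-15 min were used. Overnight culture was added, and loop subcultures taken at 0.5-30 min were grown 7 days at 37 °C in nutrient broth. Sterilization time is the first interval giving no growth.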

Staphylococcus aureus [27] = assay: Sterilization time for contact germicidal efficiency (CGE) of salt was tested against Staphylococcus aureus at pH 7.0 in horse serum at contact time=10 min; format: functional; procedure, shortened: as §4
Staphylococcus aureus [28] = assay: Sterilization time for contact germicidal efficiency (CGE) of salt was tested against Staphylococcus aureus at pH 7.0 in horse serum at contact time=15 min; format: functional; procedure, shortened: as §4
Staphylococcus aureus [29] = assay: Sterilization time for contact germicidal efficiency (CGE) of salt was tested against Staphylococcus aureus at pH 7.0 in horse serum at contact time=5 min; format: functional; procedure, shortened: as §4
Staphylococcus aureus [30] = assay: Sterilization time for contact germicidal efficiency (CGE) of salt was tested against Staphylococcus aureus at pH 7.0 in water diluent; format: functional; procedure, shortened: as §1
Staphylococcus aureus [31] = assay: Sterilization time for contact germicidal efficiency (CGE) of salt was tested against Staphylococcus aureus at pH 7.0, concentration 1027 ppm; format: functional; procedure, shortened: as §1
Streptococcus pyogenes [32] = assay: Minimum inhibitory concentration of salt was tested against Streptococcus pyogenes aureus at 0.1 M NaH2PO4 adjusted to pH 7.0; format: functional
Streptococcus pyogenes [33] = assay: Sterilization time for contact germicidal efficiency (CGE) of salt was tested against at Streptococcus pyogenes at pH 6.0, concentration 1016 ppm; format: functional; procedure, shortened: as §2
Staphylococcus aureus [34] = assay: Minimum inhibitory concentration of salt was tested against Staphylococcus aureus aureus at 0.1 M NaH2PO4 adjusted to pH 7.0; format: functional
Procedure, shortened: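 Bacteria grown 18-20 h at 37 °C in tryptose phosphate broth, adjusted to OD650 0.01, then diluted into double-strength medium to about 2 × 10^5 viable organisms/mL. Compound in 0.1 M NaH2PO4 pH 7.0 was serially twofold diluted into sterile water and added 1:1 to the cultures. MIC read after 18-20 h at 37 °C, with viability, sterility and buffer controls.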

Staphylococcus aureus [35] = assay: Sterilization time for contact germicidal efficiency (CGE) of salt was tested against at Staphylococcus aureus at pH 6.0, concentration 1016 p.p.m.; format: functional
Procedure, shortened: (§5)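 Staphylococcus aureus ATCC 6538, overnight broth culture at 6-8 × 10^6 cfu/mL; 0.2 mL inoculated into 5 mL of buffered quaternary salt solution pre-held 30 min at room temperature. Loop subcultures (3 mm) taken at 0.5-30 min intervals into nutrient broth, incubated at 37 °C for 7 days and read daily. The endpoint is the earliest time giving a growth-free subculture.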

Staphylococcus aureus [36] = assay: Sterilization time for contact germicidal efficiency (CGE) of salt was tested against at Staphylococcus aureus at pH 7.0, concentration 1027 ppm; format: functional; procedure, shortened: as §5
Staphylococcus aureus [37] = assay: Sterilization time for contact germicidal efficiency (CGE) of salt was tested against at Staphylococcus aureus at pH 8.0, concentration 1022 ppm; format: functional; procedure, shortened: as §5
Streptococcus pyogenes [38] = assay: Sterilization time for contact germicidal efficiency (CGE) of salt was tested against at Streptococcus pyogenes at pH 8.0, concentration 1022 ppm; format: functional; procedure, shortened: as §2
Streptococcus pyogenes [39] = assay: Sterilization time for contact germicidal efficiency (CGE) of salt was tested against at Streptococcus pyogenes at pH 7.0, concentration 1027 ppm; format: functional; procedure, shortened: as §2
Salmonella typhimurium = assay: Minimum inhibitory concentration of salt was tested against Salmonella Typhimurium […] at 0.1 M NaH2PO4 adjusted to pH 7.0; format: functional; conditions: Salmonella enterica
Pseudomonas aeruginosa [40] = assay: Sterilization time for contact germicidal efficiency (CGE) of salt was tested against at Pseudomonas aeruginosa at pH 7.0, concentration 1116.0 ppm; format: functional; procedure, shortened: as §1
Staphylococcus aureus [41] = assay: Sterilization time for contact germicidal efficiency (CGE) of salt was tested against Staphylococcus aureus at pH 7.0, concentration 1116.0 ppm; format: functional; procedure, shortened: as §1
Streptococcus pyogenes [42] = assay: Sterilization time for contact germicidal efficiency (CGE) of salt was tested against at Streptococcus pyogenes at pH 7.0, concentration 1116.0 ppm; format: functional; procedure, shortened: as §2
Staphylococcus aureus [43] = assay: Sterilization time for contact germicidal efficiency (CGE) of salt was tested against Staphylococcus aureus at pH 7.0, concentration 254 ppm; format: functional
Streptococcus pyogenes [44] = assay: Sterilization time for contact germicidal efficiency (CGE) of salt was tested against Streptococcus pyogenes at pH 7.0, concentration 254 ppm; format: functional
Pseudomonas aeruginosa [45] = assay: Sterilization time for contact germicidal efficiency (CGE) of salt was tested against Pseudomonas aeruginosa at pH 7.0, concentration 254 ppm; format: functional

SMILES: CCCCCCCCCCCCCC(=O)OC[n+]1ccccc1.[Cl-]
Time (Pseudomonas aeruginosa [1]): 1 min
Time (Staphylococcus aureus [2]): 1 min
Time (Streptococcus pyogenes [3]): 0.5 min

SMILES: CCCCCCCCCCCCCCCC[n+]1ccccc1.[Cl-]
LD50 [4]: 10 mg/kg
LD50 [5]: 108 mg/kg
Time (Pseudomonas aeruginosa [6]): 0.5 min
Time (Pseudomonas aeruginosa [7]): 0.5 min
Time (Pseudomonas aeruginosa [8]): 0.5 min
Time (Pseudomonas aeruginosa [9]): 0.5 min
Time (Pseudomonas aeruginosa [10]): 0.5 min
Time (Staphylococcus aureus [11]): 0.5 min
Time (Streptococcus pyogenes [12]): 0.5 min
Time (Staphylococcus aureus [13]): 0.5 min
Time (Streptococcus pyogenes [14]): 0.5 min
Time (Streptococcus pyogenes [15]): 0.5 min
Time (Staphylococcus aureus [16]): 0.5 min
Time (Staphylococcus aureus [17]): 0.5 min
Time (Staphylococcus aureus [18]): 0.5 min
Time (Streptococcus pyogenes [19]): 0.5 min
Time (Streptococcus pyogenes [20]): 0.5 min

MIC (Bacillus subtilis): 32.8 µg/mL
MIC (Pseudomonas aeruginosa [21]): 1050 µg/mL
MIC (Streptococcus pyogenes [32]): 4.1 µg/mL
MIC (Staphylococcus aureus [34]): 16.4 µg/mL
MIC (Salmonella typhimurium): 262 µg/mL
SMILES: CCCCCCCCCCCC(=O)OC[N+]12CCC(CC1)CC2.[Cl-]
Time (Pseudomonas aeruginosa [22]): 0.5 min
Time (Pseudomonas aeruginosa [23]): 3 min
Time (Pseudomonas aeruginosa [24]): 0.5 min
Time (Pseudomonas aeruginosa [25]): 0.5 min
Time (Staphylococcus aureus [26]): 1 min
Time (Staphylococcus aureus [27]): 5 min
Time (Staphylococcus aureus [28]): >30 min
Time (Staphylococcus aureus [29]): 3 min
Time (Staphylococcus aureus [30]): 0.5 min
Time (Staphylococcus aureus [31]): 0.5 min
Time (Streptococcus pyogenes [33]): 0.5 min
Time (Staphylococcus aureus [35]): 1 min
Time (Staphylococcus aureus [36]): 0.5 min
Time (Staphylococcus aureus [37]): 0.5 min
Time (Streptococcus pyogenes [38]): 2 min
Time (Streptococcus pyogenes [39]): 0.5 min

MIC (Bacillus subtilis): 32.6 µg/mL
MIC (Pseudomonas aeruginosa [21]): 1040 µg/mL
MIC (Streptococcus pyogenes [32]): 32.6 µg/mL
MIC (Staphylococcus aureus [34]): 130 µg/mL
MIC (Salmonella typhimurium): 522 µg/mL
SMILES: CCCCCCCCCCCC(=O)OC[n+]1cccc(C(=O)NCC)c1.[Cl-]
Time (Pseudomonas aeruginosa [40]): 3 min
Time (Staphylococcus aureus [41]): 0.5 min
Time (Streptococcus pyogenes [42]): 0.5 min

SMILES: Cn1ccnc1 [1-METHYLIMIDAZOLE]
Time (Staphylococcus aureus [43]): >30 min
Time (Streptococcus pyogenes [44]): >30 min
Time (Pseudomonas aeruginosa [45]): >30 min

Source: ChEMBL document CHEMBL1121429, “Soft drugs. 1. Labile quaternary ammonium salts as soft antimicrobials” (J Med Chem, 1980)
